Data from publication PMC4258449 (Nitric oxide : biology and chemistry / official journal of …, 2014).
Where two headings read alike, the source gives them in different places.

Experiments:
[1] = physiological conditions; cited from earlier work
[2] = test system: MDA-MB-231 and MCF-7 cells; conditions: cited from earlier work
[3] = format: physicochemical; conditions: for half-life: assay buffer: 50 µM DTPA in phosphate-buffered saline; for k (decomposition rate constant): pH 7.4, 37 °C, assay buffer
MCF-7 cells = assay: Clonogenic cell viability assay; format: cell-based, human; conditions: MCF-7, 0.5–20 mM, 24 h treatment
Summary of the method: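 MCF-7 cells in RPMI 1640 with 10% FBS and penicillin/streptomycin at 37 °C, 5% CO2, were seeded at 400,000 per 60-mm dish and grown 48 h. They were exposed in growth medium for 24 h, PBS-washed twice, trypsinized, counted and replated at 100, 1,000 or 10,000 per plate in triplicate. Colonies were crystal-violet stained after 10–12 d and counted. Experiments were repeated at least twice; mean ± SD.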

[4] = test system: MDA-MB-231 breast cancer cells; assay: Intracellular HNO/NO release with DAF-FM-2DA; format: cell-based, human; conditions: 10 µM donor, MDA-MB-231 cells loaded with 10 µM DAF-FM-2DA, 37 °C
Summary of the method: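 They then received 10 µM donor, given as ionic diazeniumdiolates in 10 mM NaOH or the ester-protected form in ethanol (<0.1%). The rise in fluorescence (ex 485/em 535 nm) was followed over time at 37 °C. n = 2, six replicates per plate; mean ± SD.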

[5] = test system: MCF-7 or MDA-MB-231 cells; assay: MTT viability assay; format: cell-based, human; conditions: read-out: IC50 (cytotoxicity), 48 h, 10–100 µM
Summary of the method: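 Breast cancer cells were seeded at 8,000–10,000 per well and grown overnight. They were treated 48 h with test compound (10–100 µM) or ethanol vehicle (<0.1% v/v). MTT (5 mg/mL solution) was added for 1 h at 37 °C, medium was removed, formazan was dissolved in DMSO, and absorbance was read at 550 nm. Growth inhibition was expressed as % of matching control; n ≥ 3, mean ± SD.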

MDA-MB-231 cells = assay: MTT viability assay, 5 combined with tamoxifen; format: cell-based, human
[6] = guinea pig, pH 7.4

SMILES: [Na+].[Na+].[O-][N+]([O-])=NO [Angeli’s salt, sodium trioxodinitrate]
- half-life [1]: ~ 2 min
- concentration range inhibiting proliferation [2]: millimolar range

SMILES: [Na+].[O-]N=[N+]([O-])NC1CCCCCC1 [Compound 3, Sodium 1-(N-cycloheptylamino)diazen-1-ium-1,2-diolate]
- half-life ([3]; pH 7.4): 5.9 ± 0.04 min

SMILES: [Na+].[O-]N=[N+]([O-])NC1CCCC1 [Compound 1, Sodium 1-(N-cyclopentylamino)diazen-1-ium-1,2-diolate]
- half-life ([3]; pH 7.4): 3.6 ± 0.08 min
- k (decomposition rate constant) [3]: 3.2 ± 0.07 × 10^−3 s^−1
- cytotoxicity (clonogenic assay) (MCF-7 cells): lowest cytotoxicity

SMILES: CC(=O)OCON=[N+]([O-])NC1CCCC1 [Compound 5, O^2-(Acetoxymethyl) 1-(cyclopentylamino)diazen-1-ium-1,2-diolate]
- decomposition rate constant at pH 9 ([3]; absence of serum, pH 9): 5.0 × 10^−3 s^−1
- half-life of decomposition ([3]; pH 7.4): 21 min
- DAF-FM fluorescence signal relative to the four ionic compounds [4]: ~ 3 fold
- IC50 [5]: ~100 µM
- viability (MDA-MB-231 cells; 5 at 75 µM, 48 h, MB-231 cells): 75 ± 6%
- half-life of decomposition in the presence of serum esterases [6]: 5.8 min

SMILES: [Na+].[O-]N=[N+]([O-])NC1CCCCCCC1 [Compound 4, Sodium 1-(N-cyclooctylamino)diazen-1-ium-1,2-diolate]
- half-life ([3]; pH 7.4): 5.4 ± 0.07 min
- k (decomposition rate constant) [3]: 2.1 ± 0.02 × 10^−3 s^−1

SMILES: [Na+].[O-]N=[N+]([O-])NC1CCCCC1 [Compound 2, Sodium 1-(N-cyclohexylamino)diazen-1-ium-1,2-diolate]
- half-life ([3]; pH 7.4): 6.1 ± 0.02 min

SMILES: CC(C)N[N+]([O-])=N[O-].[Na+] [IPA/NO, sodium 1-(N-isopropylamino)diazen-1-ium-1,2-diolate]
- half-life [1]: 6.7 min

SMILES: CC/C(=C(\c1ccccc1)c1ccc(OCCN(C)C)cc1)c1ccccc1 [tamoxifen, Tamoxifen, reference compound]
- viability at 10 µM (MDA-MB-231 cells; Homo sapiens, MDA-MB-231, 48 h): 76 ± 13%
